Most compounds without a hit are left out; they make up all but 3.1% or so of the library.
ADAM17 inh – inhibits human ADAM17; P78536; recombinant ADAM17, EDANS/DABCYL FRET peptide cleavage; inhibition, % at 6.95 µM; 0.83% of 370,000 active; AID 720648;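 active means inhibition above the mean of compounds lying between control limits plus 3 SD, set per campaign, cut at about 8.5% in these data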
ADAM10 inh – inhibitors of human ADAM10; recombinant ADAM10, EDANS/DABCYL FRET peptide cleavage, 3 h; inhibition, % at 7 µM; 0.62% of 370,000 active;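 active means inhibition above a per-campaign cutoff equal to the mean of compounds falling between control-based bounds plus 3 SD, cut at about 20% in these data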
Target sequence (O14672 214-748 limits assumed): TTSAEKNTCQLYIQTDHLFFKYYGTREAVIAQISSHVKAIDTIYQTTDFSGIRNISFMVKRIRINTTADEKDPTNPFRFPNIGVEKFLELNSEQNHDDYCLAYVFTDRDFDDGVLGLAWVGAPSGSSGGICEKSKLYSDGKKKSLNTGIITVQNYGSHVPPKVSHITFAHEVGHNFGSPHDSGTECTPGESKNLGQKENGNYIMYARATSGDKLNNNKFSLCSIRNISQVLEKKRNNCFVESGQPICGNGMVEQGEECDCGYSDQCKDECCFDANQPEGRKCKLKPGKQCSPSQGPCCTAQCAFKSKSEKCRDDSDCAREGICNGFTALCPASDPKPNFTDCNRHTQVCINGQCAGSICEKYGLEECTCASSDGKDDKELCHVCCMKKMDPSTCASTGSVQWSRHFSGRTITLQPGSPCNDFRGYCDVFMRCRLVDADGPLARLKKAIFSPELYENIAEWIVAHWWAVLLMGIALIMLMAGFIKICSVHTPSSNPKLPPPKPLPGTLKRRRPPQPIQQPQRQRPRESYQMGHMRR
V-ATPase pH – yeast V-ATPase proton transport regulation by pHLuorin; S. cerevisiae, pHLuorin cytosolic pH fluorescence; response, % at 10 µM; 0.37% of 350,000 active; in the data active means response mostly above about 7.3%, no sharp cut-off; inactive means mostly below about 5.4%; further: actives read high
Hep lipid drop – modulators of hepatic lipid droplet formation | inhibition, % at 6.5 µM | 0.4% of 240,000 active | AML12 mouse hepatocytes, oleate lipid droplets, BODIPY imaging;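 active means lipid droplet intensity inhibited by at least 50%, with more than 500 cells counted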
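Assay system: AML12 hepatocytes (mouse) / Also added: 100 µM oleic acid challenge / Times: overnight treatment with compound plus oleate / Detection: high-content imaging of BODIPY-stained droplets and DAPI nuclei / Evaluation: % inhibition of lipid droplet signal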
MPTP inh – permeability transition pore inhibition. AID 602449. inhibition, % at 10 µM. isolated mouse mitochondria, Ca2+ swelling absorbance, 30 min. 1.4% of 360,000 active;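 active means inhibition of 50% or more, scaled per plate between neutral and stimulator controls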
aDG glyco act – increases alpha dystroglycan glycosylation | Pro5-aDG cells, alpha-DG glycosylation AlphaScreen (IIH6); 0% Pro5, 100% B10-LARGE cell signal | activation, % at 10 µM | AID 624168 | 0.22% of 360,000 active;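 active means activation of at least 8% versus controls, or a plate z-score of at least 8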;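 further: Pro5 are CHO cells carrying HIG-tagged alpha-DG that lacks glycosylation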
Each line names hits and unclear results; the compound was inactive in the other large screens.

CCOC(=O)c1cnn(-c2cc(C(C)(C)C)nc3c(-c4ccccc4)c(C)nn23)c1N	none
CC(C)n1nnnc1C1(C)Cn2nccc2C(=O)N1Cc1cccc(C(F)(F)F)c1 (stereo unspecified)	none (no result: V-ATPase pH, Hep lipid drop, MPTP inh, aDG glyco act)
CN1CCC(N[C@@H](Cc2ccccc2)C(=O)NCC(c2ccccc2)c2ccccc2)(C(=O)NC2CCCCC2)CC1	none (no result: V-ATPase pH, Hep lipid drop, MPTP inh, aDG glyco act)
COc1ccccc1Nc1nnc(C)c(=O)[nH]1	none
CCCN1CCC(NC(=O)Nc2ccc(F)cc2F)CC1	V-ATPase pH 15
CC1CCCN(CCCNS(=O)(=O)c2cc3c(cc2Br)CCN3C(=O)C2CC2)C1 (stereo unspecified)	none (no result: V-ATPase pH, Hep lipid drop, MPTP inh, aDG glyco act)
CCC(CC)C(=O)Nc1cccc(C(=O)Nc2nccs2)c1	none (no result: Hep lipid drop)
CCCCCCCN1C2=NCCN2c2ccccc21	V-ATPase pH 22
Cc1cccc(OCC(=O)Nc2ccccc2N2CCCCC2)c1C	V-ATPase pH 8.8 (no result: Hep lipid drop)
CCCCNC(=O)CSc1nc2ccsc2c(=O)n1C1CCN(C(=O)OCC)CC1	ADAM10 inh 20 (no result: Hep lipid drop)
O=C(Nc1cccc(F)c1)O[C@@H]1CC[C@@]23CCCN2C(=O)CCC[C@H]3C1	none (no result: V-ATPase pH, Hep lipid drop, MPTP inh, aDG glyco act)
CCOC(=O)CSC1=NC(=O)/C(=C\c2ccc(Cl)cc2)S1	V-ATPase pH 11 (no result: Hep lipid drop)
C[C@H](CO)N1C[C@H](C)[C@@H](CN(C)C(=O)Nc2ccc(C(F)(F)F)cc2)Oc2c(NC(=O)Nc3ccc(C(F)(F)F)cc3)cccc2C1=O	ADAM17 inh 12, ADAM10 inh 29 (no result: Hep lipid drop)
C=CCN1[C@H](Cc2ccccc2)COc2cc(F)ccc2S1(=O)=O	none (no result: V-ATPase pH, Hep lipid drop, MPTP inh, aDG glyco act)
CCC[n+]1c(C)sc2c3c(ccc21)CCCC3	aDG glyco act 6.9 (no result: ADAM17 inh, ADAM10 inh)
Cn1c(=O)cc(-c2ccccc2)c2ccccc21	V-ATPase pH 13.1
CCOc1ccccc1Nc1nnc(C)c(=O)[nH]1	V-ATPase pH 15 (no result: Hep lipid drop)
CCOC(=O)CC[C@@H]1CC[C@]2(CCCN(C(=O)C3CCCCC3)C2)O1	none (no result: V-ATPase pH, Hep lipid drop, MPTP inh, aDG glyco act)
Clc1ccc(C2=NNC(=NCc3ccc4c(c3)OCO4)SC2)cc1	ADAM17 inh 11.5
Cc1[nH]c2ccccc2c1CCNC(=O)CCC(=O)c1ccccc1	V-ATPase pH 17.1
COc1ccc(NC(=S)NC(NC(C)=O)C(Cl)(Cl)Cl)c([N+](=O)[O-])c1 (stereo unspecified)	none
CCc1noc(C)c1C(=O)OCC(=O)c1ccc(NC(C)=O)cc1F	V-ATPase pH 17 (no result: Hep lipid drop)
CC(NC(=O)/C(C#N)=C/c1ccc([N+](=O)[O-])o1)c1ccccc1 (stereo unspecified)	V-ATPase pH 94
O=C1NC(=Nc2ccccc2Cl)S/C1=C\c1cccc([N+](=O)[O-])c1	none (no result: Hep lipid drop)
O=C(c1ccc(Cl)c(Cl)c1)N1CCC(=O)N(C(COCc2cccc(Cl)c2)Cc2ccccc2)CC1 (stereo unspecified)	ADAM17 inh 12.7, ADAM10 inh 28.5
CCC(=O)NC(NC(=S)Nc1cccc2cccnc12)C(Cl)(Cl)Cl (stereo unspecified)	none
Cc1ccc([N+](=O)[O-])cc1N(CC(=O)Nc1ccc(S(=O)(=O)Nc2cccc(C(F)(F)F)c2)cc1)S(C)(=O)=O	ADAM17 inh 24.7, ADAM10 inh 48.8
CC1(C(=O)N2CCC(CC3CC(c4ccc(Cl)cc4)=NO3)(C(=O)NCC3CCCCC3)CC2)CC1 (stereo unspecified)	none
O=c1c(Br)ccc(Br)cc1Br	V-ATPase pH 62.1 (no result: Hep lipid drop)
N=c1n(CCN2CCCCC2)c2ccccc2n1CC(=O)c1ccc(Cl)c(Cl)c1	aDG glyco act 5.4
O=C1C=CC(=O)N1c1ccc(-c2nc3ccccc3o2)cc1	V-ATPase pH 20 (no result: ADAM17 inh, ADAM10 inh, Hep lipid drop)
O=[N+]([O-])c1ccc(N2CCN(Cc3ccccc3)CC2)s1	none
COC(=O)[C@]12C[C@H](CC(=O)NCCc3ccccc3OC)C(=O)N(Cc3ccc(Cl)cc3Cl)C1=C[C@H](C(C)(C)C)O[C@@H]2C	none (no result: V-ATPase pH, Hep lipid drop, MPTP inh, aDG glyco act)
O=C1C(NC(=O)C(F)(F)Br)CCCCN1Cc1cccc(C(F)(F)F)c1 (stereo unspecified)	none (no result: V-ATPase pH, Hep lipid drop, MPTP inh, aDG glyco act)
O=C(CN1CCCN(S(=O)(=O)c2ccc(Br)s2)CC1)Nc1ccc(Cl)cc1	ADAM10 inh 20
CCOc1ccc(CCNC(=O)c2cc3sccc3n2C)cc1OCC	Hep lipid drop 101
CC(C)c1ccc(S(=O)(=O)Nc2ccc(-n3cnnn3)cc2)cc1	none (no result: Hep lipid drop)
C=CCN1C(=O)[C@H](CC(=O)NCc2ccc(C)o2)[C@@]2(C(=O)OCC)CCCC=C12	none (no result: V-ATPase pH, Hep lipid drop, MPTP inh, aDG glyco act)
Cc1ccc(C)c(NC(=O)C2CCCN2S(=O)(=O)c2cccc3cccnc23)c1 (stereo unspecified)	none (no result: V-ATPase pH, Hep lipid drop, MPTP inh, aDG glyco act)
COc1ccc2occ(C(=O)c3coc4ccc(O)c(CN(C)C)c34)c2c1	aDG glyco act 9.1 (no result: Hep lipid drop)
CCOc1ccccc1C(=O)N1CCC(Oc2cccnc2)CC1	none (no result: V-ATPase pH, Hep lipid drop, MPTP inh, aDG glyco act)
COC(=O)[C@]12C[C@H](CC(=O)NCC34CC5CC(CC(C5)C3)C4)C(=O)N(Cc3ccccc3)C1=C[C@H](COCc1ccccc1)O[C@@H]2C	none (no result: V-ATPase pH, Hep lipid drop, MPTP inh, aDG glyco act)
CCOc1ccc(NCc2nc3ccccc3n2CCOc2ccccc2)cc1	ADAM10 inh 29.9
CCOc1nc(CC(C)C)c2c(c1C#N)CC(C)(C)OC2	V-ATPase pH 20
CC(=O)/C(N=Nc1cccc(C(F)(F)F)c1)=C(\C)O	none
COc1cccc(CN(C(=O)c2ccccc2)C2CCS(=O)(=O)C2)c1 (stereo unspecified)	V-ATPase pH 29
COc1cccc2[nH]c3c(N4CCCCC4)ncnc3c12	none (no result: Hep lipid drop)
COc1ccc(OCC(=O)c2c(O)c3ccccc3oc2=O)cc1	V-ATPase pH 16 (no result: ADAM17 inh, ADAM10 inh)
O=C1c2ccccc2-c2onc3c(Oc4ccccc4)cc(O)c1c23	Hep lipid drop 56 (no result: ADAM17 inh, ADAM10 inh, V-ATPase pH, MPTP inh, aDG glyco act)
COc1ccc(O)c(C(=O)c2cc(C#N)c(=O)n(Cc3ccccc3)c2)c1	none
O=[N+]([O-])c1c(NCCCO)cc(N2CCCCCC2)c2nonc12	none
O=[N+]([O-])c1cc(Br)c(Nc2ccccc2)c([N+](=O)[O-])c1	none
O=C(Nc1nc(-c2ccc(Cl)cc2Cl)cs1)C1CCCO1 (stereo unspecified)	Hep lipid drop 53.7

Screening results deposited in PubChem BioAssay by several laboratories.
